This is an account of results in ChEMBL document CHEMBL3112482, “Nonclassical antifolates, part 5. Benzodiazepine analogs as a new class of DHFR inhibitors: synthesis, antitumor testing and molecular modeling study” (Eur J Med Chem, 2014).

What all share (type): functional
For one experiment, the system named is RPMI-8226. Put plainly: Growth inhibition of human RPMI8226 cells at 10 uM after 48 hrs. To be noted: RPMI-8226, 48 h, read-out: GI. A digest of the protocol: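 Single-dose primary screen in the NCI 60 human tumour cell line panel, run at the NCI facility. The panel covers nine subpanels: leukaemia, non-small cell lung, colon, CNS, melanoma, ovarian, renal, prostate and breast. Read-out was percent growth of treated cells, shown as a mean graph and reported as percent growth inhibition.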

Experiment [1] concerns Cancer cell lines. The experiment in a line: Ratio of 5-FU GI50 to compound GI50 for human renal cancer cells. A digest of the protocol:
(§1)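 Compounds passing the NCI single-dose primary screen were retested across the 60 human tumour cell lines (nine subpanels) over a 5-log dose range. GI50, TGI and LC50 were recorded for each cell line, with 5-fluorouracil run as the reference drug. Subpanel values for compound and 5-FU were then compared.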

A further experiment concerns Leukemia cell. The experiment in a line: Ratio of 5-FU TGI to compound TGI for human leukemia cells.
Experiment [2] concerns Cancer cell lines. The experiment in a line: Ratio of 5-FU TGI to compound TGI for human CNS cancer cells.
Experiment [3] has as its system Cancer cell lines. Put plainly: Ratio of 5-FU TGI to compound TGI for human ovarian cancer cells.
In experiment [4] the test system is Cancer cell lines. The experiment in a line: Ratio of 5-FU LC50 to compound LC50 for human ovarian cancer cells. In outline: as §1
The test system of experiment [5] is Cancer cell lines. Put plainly: Ratio of 5-FU GI50 to compound GI50 for human CNS cancer cells. In outline: as §1
The subject of experiment [6] is Cancer cell lines. The experiment in a line: Ratio of 5-FU TGI to compound TGI for human breast cancer cells.
Experiment [7] has as its system Cancer cell lines. The experiment in a line: Ratio of 5-FU TGI to compound TGI for human prostate cancer cells.
Experiment [8] deals with Cancer cell lines. Put plainly: Ratio of 5-FU GI50 to compound GI50 for human non-small cell lung cancer cells. In outline:
as §1

Consider `COc1ccc(/C=C2\CCCc3c2nc(N)nc3-c2ccc(OC)c(OC)c2)cc1OC`, for which the inhibition of growth at 10 µM in the experiment with RPMI-8226 is 84.8%.
Turning to `COc1ccc(/C=C2\CCCc3c2nc(C)nc3-c2ccc(OC)cc2)cc1`, the inhibition of growth at 10 µM in the experiment with RPMI-8226 was 50.1%.
Still for that read-out and setting: under `Cc1nc2c(c(-c3ccc(Br)cc3)n1)CCC/C2=C\c1ccc(Br)cc1` stands 73.7%.
On the same count and under the same terms, the figure for `COc1ccc(/C=C2\CCCC3=C(c4ccc(OC)cc4)Nc4ccccc4N=C32)cc1` is 74.3%; for `COc1ccc(/C=C2\CCCc3c2nc(N)nc3-c2ccc(OC)cc2)cc1` it is 42.3%.
In the case of `COc1cc(/C=C2\CCCc3c2nc(C)nc3-c2cc(OC)c(OC)c(OC)c2)cc(OC)c1OC`, the RatioGI50 with Cancer cell lines [1], in the experiment on Cancer cell lines [5] and in the experiment with Cancer cell lines [8] was 15 throughout. In addition, the Ratio with Leukemia cell, in the experiment with Cancer cell lines [2], in the experiment with Cancer cell lines [3], with Cancer cell lines [6] and with Cancer cell lines [7] was 15 each time. In addition, the RatioLC50 in the experiment with Cancer cell lines [4] was found to be 15.
As to `COc1cc(/C=C2\CCCC3=C(c4cc(OC)c(OC)c(OC)c4)Nc4ccccc4N=C32)cc(OC)c1OC`, the RatioGI50 in the experiment with Cancer cell lines [1], in the experiment on Cancer cell lines [5] and in the experiment with Cancer cell lines [8] was 11 throughout. For the same compound, the Ratio in the experiment with Leukemia cell, in the experiment with Cancer cell lines [2], with Cancer cell lines [3], in the experiment on Cancer cell lines [6] and in the experiment on Cancer cell lines [7] was 11 in each case. Besides, in the experiment with Cancer cell lines [4], the RatioLC50 was determined as 11.
Regarding `COc1cc(/C=C2\CCCc3c2nc(N)nc3-c2cc(OC)c(OC)c(OC)c2)cc(OC)c1OC`, the RatioGI50 in the experiment on Cancer cell lines [1], with Cancer cell lines [5] and in the experiment with Cancer cell lines [8] was 15 each time. For the same compound, the Ratio in the experiment with Leukemia cell, with Cancer cell lines [2], in the experiment with Cancer cell lines [3], in the experiment on Cancer cell lines [6] and in the experiment with Cancer cell lines [7] was 15 in each case. Further, in the experiment with Cancer cell lines [4], the RatioLC50 came out at 15.
